Reference: ChEMBL document CHEMBL1126701, “New mechanism-based inactivators of trypsin-like proteinases. Selective inactivation of urokinase by functionalized cyclopeptides incorporating a sulfoniomethyl-substituted m-aminobenzoic acid residue” (J Med Chem, 1993)
Activity calls are given as the source filed them. The calls are words filed in the database; no cut-off is given here.

How the values were obtained:
[1] = target: Prothrombin (Homo sapiens) (UniProt P00734); assay: Ratio of inactivation to apparent binding constant against thrombin;NI=no inhibition
Outline: (§1)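 Thrombin (0.1 μM) preincubated with 300 μM inhibitor at pH 7.5, 25 °C. Timed aliquots assayed for residual activity with S-2238. Pseudo-first-order kobs from semilog plot of remaining activity vs time.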

[2] = target: T1, Serine protease 1 (Bos taurus) (UniProt P00760); assay: Inactivation constant determined against bovine trypsin
T1 sequence (whole entry): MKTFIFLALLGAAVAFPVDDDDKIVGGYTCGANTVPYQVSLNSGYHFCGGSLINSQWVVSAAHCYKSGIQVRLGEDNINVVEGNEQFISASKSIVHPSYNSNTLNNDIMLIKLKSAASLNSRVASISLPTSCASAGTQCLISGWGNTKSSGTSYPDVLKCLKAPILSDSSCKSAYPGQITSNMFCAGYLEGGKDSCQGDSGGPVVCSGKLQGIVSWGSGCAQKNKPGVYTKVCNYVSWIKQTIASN
Outline: (§2)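 Pseudo-first-order inactivation at pH 7.5, 25 °C, inhibitor in excess. Two methods. Preincubation: aliquots taken over time and assayed for residual activity, kobs from semilog plots. Progress curve: continuous A405 with chromogenic substrate present, vs blank with inhibitor and substrate (trypsin 0.5 μM, BAPNA 0.3 mM, 1.5% DMSO; urokinase 31 nM, S-2444). KI and kinact from double-reciprocal (Wilkinson) fits.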

[3] = target: T1, Serine protease 1 (Bos taurus); assay: Ratio of inactivation to apparent binding constant against bovine trypsin; outline: as §2
[4] = target: T2, Serine protease 1 (Bos taurus, UniProt P00760); assay: Apparent binding constant against bovine trypsin; outline: as §2
T2 sequence (P00760 whole entry): T1 sequence (whole entry)

[5] = target: T3, Urokinase-type plasminogen activator (Homo sapiens, UniProt P00749); assay: Apparent binding constant against Human urokinase; outline: as §2
[6] = target: T3, Urokinase-type plasminogen activator; assay: Inactivation constant determined against urokinase; outline: as §2
[7] = target: T3, Urokinase-type plasminogen activator; assay: Ratio of inactivation to apparent binding constant against human urokinase; outline: as §2
[8] = target: Tissue-type plasminogen activator (Homo sapiens) (UniProt P00750); assay: Ratio of inactivation to apparent binding constant against tissue plasminogen activator (t-PA);NI=no inhibition
Outline: (§3)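 t-PA (0.75 μM) preincubated with inhibitor 0.37-1 mM at pH 7.5, 25 °C. Aliquots assayed periodically for remaining amidolytic activity with p-nitroanilide substrate. kobs from semilogarithmic plots.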

[9] = target: Plasminogen (Homo sapiens) (UniProt P00747); assay: Ratio of inactivation to apparent binding constant against plasmin
Outline: (§4)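 Plasmin (1 μM; 0.7 μM in one series) preincubated with inhibitor 34-560 μM at pH 7.5, 25 °C. Aliquots assayed for residual activity on S-2251. kobs from semilog plots; kinact/KI from Kitz-Wilson analysis or as kobs/[I].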

[10] = target: Trypsin (Sus scrofa) (UniProt P00761); assay: Inactivation constant determined against porcine trypsin
[11] = target: Trypsin (Sus scrofa) (UniProt P00761); assay: Ratio of inactivation to apparent binding constant against porcine trypsin
[12] = target: Plasminogen (Homo sapiens) (UniProt P00747); assay: Ratio of inactivation to apparent binding constant against plasmin;NI=no inhibition; outline: as §4
[13] = target: T1, Serine protease 1 (Bos taurus); assay: Ratio of inactivation to apparent binding constant against bovine trypsin (obtained as k obs/[I] at low inhibitor concentration)
Outline: (§5)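 For weak inactivation, kinact/KI taken as kobs/[I] at low inhibitor concentration. Preincubation at pH 7.5, 25 °C: trypsin 4.5 μM or urokinase 55 μM with excess inhibitor. Aliquots diluted (or filtered at 4 °C) and assayed for residual activity on BAPNA or S-2444. kobs by least squares of semilog remaining activity vs time.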

[14] = target: T3, Urokinase-type plasminogen activator; assay: Ratio of inactivation to apparent binding constant against human urokinase (obtained as k obs/[I] at low inhibitor concentration); outline: as §5
[15] = target: T1, Serine protease 1 (Bos taurus); assay: Ratio of inactivation to apparent binding constant against bovine trypsin;NI=no inhibition
[16] = target: T3, Urokinase-type plasminogen activator; assay: Ratio of inactivation to apparent binding constant against human urokinase; NI=no inhibition
[17] = target: T1, Serine protease 1 (Bos taurus)
[18] = target: T3, Urokinase-type plasminogen activator
[19] = target: Prothrombin (Homo sapiens) (UniProt P00734); assay: Ratio of inactivation to apparent binding constant against thrombin; outline: as §1
[20] = target: Tissue-type plasminogen activator (Homo sapiens) (UniProt P00750); assay: Ratio of inactivation to apparent binding constant against tissue plasminogen activator (t-PA); outline: as §3

Chain of Tissue-type plasminogen activator (Homo sapiens) (P00750 36-562 limits assumed): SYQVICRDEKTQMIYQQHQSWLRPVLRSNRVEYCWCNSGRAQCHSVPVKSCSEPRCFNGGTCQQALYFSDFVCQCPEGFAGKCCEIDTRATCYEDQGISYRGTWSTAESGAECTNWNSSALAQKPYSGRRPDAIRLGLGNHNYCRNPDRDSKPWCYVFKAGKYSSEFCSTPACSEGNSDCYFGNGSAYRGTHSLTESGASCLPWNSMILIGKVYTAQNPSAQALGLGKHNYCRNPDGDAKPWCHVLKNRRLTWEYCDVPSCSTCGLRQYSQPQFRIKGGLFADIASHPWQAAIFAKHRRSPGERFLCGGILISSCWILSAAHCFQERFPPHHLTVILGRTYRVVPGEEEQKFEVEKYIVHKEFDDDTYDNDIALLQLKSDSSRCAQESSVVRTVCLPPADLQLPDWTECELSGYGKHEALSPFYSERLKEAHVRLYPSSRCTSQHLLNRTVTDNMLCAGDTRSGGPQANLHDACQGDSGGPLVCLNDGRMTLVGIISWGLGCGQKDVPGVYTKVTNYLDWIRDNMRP
Chain of Plasminogen (Homo sapiens) (P00747 97-580 limits assumed): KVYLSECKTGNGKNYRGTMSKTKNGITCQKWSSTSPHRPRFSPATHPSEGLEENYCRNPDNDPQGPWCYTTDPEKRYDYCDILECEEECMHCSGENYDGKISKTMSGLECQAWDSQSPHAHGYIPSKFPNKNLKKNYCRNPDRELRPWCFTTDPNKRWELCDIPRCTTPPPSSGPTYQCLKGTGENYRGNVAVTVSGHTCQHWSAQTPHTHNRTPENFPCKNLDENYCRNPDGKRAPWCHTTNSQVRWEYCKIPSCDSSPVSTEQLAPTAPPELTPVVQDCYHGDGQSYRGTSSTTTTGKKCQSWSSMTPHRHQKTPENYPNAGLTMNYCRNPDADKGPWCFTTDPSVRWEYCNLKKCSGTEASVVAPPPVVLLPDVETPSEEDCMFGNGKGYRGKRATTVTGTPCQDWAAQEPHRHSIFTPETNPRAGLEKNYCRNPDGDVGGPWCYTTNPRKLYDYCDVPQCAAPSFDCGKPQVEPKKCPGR
Chain of Plasminogen (Homo sapiens) (P00747 581-810 limits assumed): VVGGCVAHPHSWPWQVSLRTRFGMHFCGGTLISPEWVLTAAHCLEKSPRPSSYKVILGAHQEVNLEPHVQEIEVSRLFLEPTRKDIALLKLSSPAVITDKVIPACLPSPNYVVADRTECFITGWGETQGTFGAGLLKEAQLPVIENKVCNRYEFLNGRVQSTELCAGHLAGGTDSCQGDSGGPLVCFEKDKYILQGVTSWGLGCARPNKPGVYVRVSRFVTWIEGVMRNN
Chain of Trypsin (Sus scrofa) (P00761 whole entry, looked up): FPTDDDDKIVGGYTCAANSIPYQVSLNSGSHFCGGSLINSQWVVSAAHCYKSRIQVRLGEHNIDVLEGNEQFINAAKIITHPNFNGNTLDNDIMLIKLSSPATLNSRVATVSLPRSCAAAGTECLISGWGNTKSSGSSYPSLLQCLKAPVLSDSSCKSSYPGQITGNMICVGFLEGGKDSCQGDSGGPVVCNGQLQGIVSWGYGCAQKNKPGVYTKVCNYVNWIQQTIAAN

Structure (SMILES)	Ratio [1]	K inact [2]	Ratio [3]	Ki [4]	Ki [5]	K inact [6]	Ratio [7]	Ratio [8]	Ratio [9]	Ratio [12]	Ratio [15]	other results
C[S+](Cc1ccc2cc1C(=O)NCC(=O)NC(CCCCN)C(=O)N2)c1ccccc1 (stereo unspecified)	inactive	0.0075 s⁻¹	860 M⁻¹ s⁻¹	8.7 µM	500 µM	0.077 s⁻¹	154 M⁻¹ s⁻¹	inactive	75 M⁻¹ s⁻¹	–	–	–
N=C(N)NCCCC1NC(=O)CNC(=O)c2cc(ccc2CBr)NC1=O (stereo unspecified)	inactive	0.031 s⁻¹	560 M⁻¹ s⁻¹	55 µM	92 µM	0.017 s⁻¹	185 M⁻¹ s⁻¹	inactive	2 M⁻¹ s⁻¹	–	–	K inact [10]: 0.041 s⁻¹; Ratio [11]: 2050 M⁻¹ s⁻¹
NCCCCC1NC(=O)CNC(=O)c2cc(ccc2CBr)NC1=O (stereo unspecified)	inactive	0.02 s⁻¹	250 M⁻¹ s⁻¹	80 µM	–	–	–	inactive	–	inactive	–	–
C[S+](C)Cc1ccc2cc1C(=O)NCC(=O)NC(CCCN=C(N)N)C(=O)N2 (stereo unspecified)	inactive	–	1 M⁻¹ s⁻¹	–	41 µM	0.014 s⁻¹	341 M⁻¹ s⁻¹	inactive	–	inactive	–	–
C[S+](Cc1ccc2c(c1)C(=O)NCC(=O)NC(CCCCN)C(=O)N2)c1ccccc1 (stereo unspecified)	inactive	–	–	–	–	–	25 M⁻¹ s⁻¹	inactive	–	inactive	inactive	–
C[S+](C)Cc1ccc2cc1C(=O)NCC(=O)NC(CCCCN)C(=O)N2 (stereo unspecified)	inactive	–	–	–	–	–	–	inactive	–	inactive	inactive	–

Now from value to molecule, other results behind:

Ratio [1]	K inact [2]	Ratio [3]	Ki [4]	Ki [5]	K inact [6]	Ratio [7]	Ratio [8]	Ratio [9]	Ratio [12]	Ratio [15]	Structure (SMILES)	other results
inactive	–	–	–	–	–	–	inactive	–	inactive	–	C[S+](Cc1ccc2c(c1)C(=O)NCC(=O)NC(CCCN=C(N)N)C(=O)N2)c1ccccc1 (stereo unspecified)	Ratio [13]: 50 M⁻¹ s⁻¹; Ratio [14]: 14 M⁻¹ s⁻¹
inactive	–	–	–	–	–	–	inactive	–	inactive	inactive	NCCCCC1NC(=O)CNC(=O)c2cc(CBr)ccc2NC1=O (stereo unspecified)	Ratio [16]: inactive
12 M⁻¹ s⁻¹	–	916 M⁻¹ s⁻¹	12 µM	9 µM	–	2330 M⁻¹ s⁻¹	1 M⁻¹ s⁻¹	40 M⁻¹ s⁻¹	–	–	C[S+](Cc1ccc2cc1C(=O)NCC(=O)NC(CCCN=C(N)N)C(=O)N2)c1ccccc1 (stereo unspecified)	kinact [17]: 0.011 s⁻¹; kinact [18]: 0.021 s⁻¹
–	–	–	–	–	–	–	–	No inactivation	–	5 M⁻¹ s⁻¹	N=C(N)NCCCC1NC(=O)CNC(=O)c2cc(CBr)ccc2NC1=O (stereo unspecified)	Ratio [19]: No inactivation; Ratio [16]: 14 M⁻¹ s⁻¹; Ratio [20]: No inactivation
